Among the data in ChEMBL document CHEMBL3797186, “Single Residue Substitutions That Confer Voltage-Gated Sodium Ion Channel Subtype Selectivity in the NaV1.7 Inhibitory Peptide GpTx-1” (J Med Chem, 2016) are IC50 values, retold here.

The IC50 is the concentration at which inhibition is half-maximal.

Positions of bridges follow the written chain, without caps; N, C: chain ends. Residues, ends and D or L forms follow the SMILES beside them.

The target of the assay is Sodium channel protein type 5 subunit alpha (Homo sapiens, UniProt Q14524). Kind of assay: Inhibition of human Nav1.5 expressed in HEK293 cells assessed as inward peak current by ion-works quattro patch clamp electrophysiology method. It is filed as cell-based. Put shortly: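 Stable HEK293 line expressing human NaV1.5, recorded by population patch clamp on the IonWorks Quattro.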
Sodium channel protein type 5 subunit alpha, sequence (Q14524 whole entry): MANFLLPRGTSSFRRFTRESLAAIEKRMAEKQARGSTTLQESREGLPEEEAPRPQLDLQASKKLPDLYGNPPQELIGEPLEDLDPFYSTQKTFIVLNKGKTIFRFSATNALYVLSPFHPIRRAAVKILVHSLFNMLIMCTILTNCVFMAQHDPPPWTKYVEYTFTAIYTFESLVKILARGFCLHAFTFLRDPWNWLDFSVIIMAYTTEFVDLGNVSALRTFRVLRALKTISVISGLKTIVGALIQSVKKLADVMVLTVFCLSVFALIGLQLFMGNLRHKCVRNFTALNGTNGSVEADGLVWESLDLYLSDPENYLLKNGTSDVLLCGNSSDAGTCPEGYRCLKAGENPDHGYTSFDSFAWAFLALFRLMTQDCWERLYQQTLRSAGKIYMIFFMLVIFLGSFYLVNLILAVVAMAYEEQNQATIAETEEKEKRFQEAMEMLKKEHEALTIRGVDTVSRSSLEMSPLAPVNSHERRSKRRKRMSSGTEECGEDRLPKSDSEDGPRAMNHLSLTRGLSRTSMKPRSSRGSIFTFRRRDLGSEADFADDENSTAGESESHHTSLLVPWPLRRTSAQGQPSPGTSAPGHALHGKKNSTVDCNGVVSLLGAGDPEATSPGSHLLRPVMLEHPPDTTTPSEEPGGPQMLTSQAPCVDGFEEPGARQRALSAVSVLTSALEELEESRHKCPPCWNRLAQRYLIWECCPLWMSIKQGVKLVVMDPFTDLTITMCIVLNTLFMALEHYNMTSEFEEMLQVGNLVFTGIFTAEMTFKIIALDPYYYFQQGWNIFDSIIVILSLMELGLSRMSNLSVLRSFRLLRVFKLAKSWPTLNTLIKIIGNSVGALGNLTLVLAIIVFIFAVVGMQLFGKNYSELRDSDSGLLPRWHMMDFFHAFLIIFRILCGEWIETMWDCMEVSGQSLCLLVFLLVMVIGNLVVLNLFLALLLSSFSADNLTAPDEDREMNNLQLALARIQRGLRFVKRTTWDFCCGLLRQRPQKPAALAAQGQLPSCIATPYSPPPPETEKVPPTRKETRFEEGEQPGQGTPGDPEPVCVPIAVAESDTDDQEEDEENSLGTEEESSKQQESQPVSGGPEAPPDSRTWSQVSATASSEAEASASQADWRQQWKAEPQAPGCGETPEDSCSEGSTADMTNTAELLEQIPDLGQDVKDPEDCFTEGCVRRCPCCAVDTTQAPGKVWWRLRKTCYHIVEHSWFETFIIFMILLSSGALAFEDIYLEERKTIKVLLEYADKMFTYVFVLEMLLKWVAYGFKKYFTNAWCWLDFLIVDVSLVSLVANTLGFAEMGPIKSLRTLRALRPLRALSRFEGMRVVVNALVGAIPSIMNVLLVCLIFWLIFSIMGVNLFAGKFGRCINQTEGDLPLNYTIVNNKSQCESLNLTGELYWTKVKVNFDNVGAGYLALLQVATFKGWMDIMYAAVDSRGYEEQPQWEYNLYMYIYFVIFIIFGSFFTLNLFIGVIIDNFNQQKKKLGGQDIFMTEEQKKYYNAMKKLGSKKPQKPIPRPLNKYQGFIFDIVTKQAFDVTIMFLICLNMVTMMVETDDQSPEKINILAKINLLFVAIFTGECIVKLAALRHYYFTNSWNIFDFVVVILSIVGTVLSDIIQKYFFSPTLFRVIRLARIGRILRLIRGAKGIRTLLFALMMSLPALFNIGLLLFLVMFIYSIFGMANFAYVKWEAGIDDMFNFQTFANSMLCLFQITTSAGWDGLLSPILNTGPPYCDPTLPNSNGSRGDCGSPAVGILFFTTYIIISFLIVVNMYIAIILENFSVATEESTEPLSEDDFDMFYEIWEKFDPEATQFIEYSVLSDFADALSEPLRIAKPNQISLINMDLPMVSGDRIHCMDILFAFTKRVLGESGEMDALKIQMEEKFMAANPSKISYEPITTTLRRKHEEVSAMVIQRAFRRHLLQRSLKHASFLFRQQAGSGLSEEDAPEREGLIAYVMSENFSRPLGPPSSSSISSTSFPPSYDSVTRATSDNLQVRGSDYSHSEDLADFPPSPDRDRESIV

As to `CSCC[C@@H]1NC(=O)[C@H](Cc2ccccc2)NC(=O)CNC(=O)[C@H](CC(C)C)NC(=O)[C@@H](NC(=O)[C@@H](N)CC(=O)O)CSSC[C@@H]2NC(=O)[C@@H]3CSSC[C@@H](C(=O)N[C@@H](CCCCN)C(=O)N[C@@H](Cc4ccc(O)cc4)C(=O)N[C@H](C(=O)N[C@@H](Cc4ccccc4)C(N)=O)C(C)C)NC(=O)[C@H](Cc4c[nH]c5ccccc45)NC(=O)[C@H](CCCCN)NC(=O)[C@H](Cc4cnc[nH]4)NC(=O)[C@H]([C@@H](C)O)NC(=O)[C@H](CCCNC(=N)N)NC(=O)[C@H](CO)NC(=O)[C@H](CSSC[C@H](NC(=O)[C@H](CCCCN)NC(=O)[C@H](CCCNC(=N)N)NC1=O)C(=O)N[C@@H](CO)C(=O)N1CCC[C@H]1C(=O)N[C@@H](CC(=O)O)C(=O)N[C@@H](CC(N)=O)C(=O)N[C@@H](CC(=O)O)C(=O)N[C@@H](CCCCN)C(=O)N3)NC(=O)[C@H](C(C)C)NC(=O)[C@H](CC(C)C)NC(=O)[C@H](CC(N)=O)NC(=O)[C@@H]1CCCN1C(=O)[C@H](CCCNC(=N)N)NC2=O` (H-DCLGFMRKCSPDNDKCCRPNLVCSRTHKWCKYVF-NH2; disulfide 2-17, 9-23, 16-30), the IC50 is greater than 2.7 µM.

As to `CSCC[C@@H]1NC(=O)[C@H](Cc2ccccc2)NC(=O)CNC(=O)[C@H](CC(C)C)NC(=O)[C@@H](NC(=O)[C@@H](N)CC(=O)O)CSSC[C@@H]2NC(=O)[C@@H]3CSSC[C@@H](C(=O)N[C@@H](CCCCN)C(=O)N[C@@H](Cc4ccc(O)cc4)C(=O)N[C@H](C(=O)N[C@@H](Cc4ccccc4)C(N)=O)C(C)C)NC(=O)[C@H](Cc4c[nH]c5ccccc45)NC(=O)[C@H](CCCCN)NC(=O)[C@H](Cc4cnc[nH]4)NC(=O)[C@H]([C@@H](C)O)NC(=O)[C@H](CCCNC(=N)N)NC(=O)[C@H](CO)NC(=O)[C@H](CSSC[C@H](NC(=O)[C@H](CCCCN)NC(=O)[C@H](CCCNC(=N)N)NC1=O)C(=O)N[C@@H](Cc1ccccc1)C(=O)N1CCC[C@H]1C(=O)N[C@@H](CC(=O)O)C(=O)N[C@@H](CC(N)=O)C(=O)N[C@@H](CC(=O)O)C(=O)N[C@@H](CCCCN)C(=O)N3)NC(=O)[C@H](C(C)C)NC(=O)[C@H](CC(C)C)NC(=O)[C@H](CC(N)=O)NC(=O)[C@@H]1CCCN1C(=O)[C@H](CCCNC(=N)N)NC2=O` (H-DCLGFMRKCFPDNDKCCRPNLVCSRTHKWCKYVF-NH2; disulfide 2-17, 9-23, 16-30), the 50% inhibitory concentration (IC50) was greater than 5 µM.

As for `CC[C@H](C)[C@@H]1NC(=O)[C@@H]2CSSC[C@@H]3NC(=O)[C@H](C(C)C)NC(=O)[C@H](CC(C)C)NC(=O)[C@H](CC(N)=O)NC(=O)[C@@H]4CCCN4C(=O)[C@H](CCCNC(=N)N)NC(=O)[C@H](CSSC[C@H](NC(=O)[C@@H](N)CC(=O)O)C(=O)N[C@@H](CC(C)C)C(=O)NCC(=O)N[C@@H](Cc4ccccc4)C(=O)N[C@@H](CCSC)C(=O)N[C@@H](CCCNC(=N)N)C(=O)N[C@@H](CCCCN)C(=O)N2)NC(=O)[C@H](CSSC[C@@H](C(=O)N[C@@H](CCCCN)C(=O)N[C@@H](Cc2ccc(O)cc2)C(=O)N[C@@H](CCC(=O)O)C(=O)N[C@@H](Cc2ccccc2)C(N)=O)NC(=O)[C@H](Cc2c[nH]c4ccccc24)NC(=O)[C@H](CCCCN)NC(=O)[C@H](Cc2cnc[nH]2)NC(=O)[C@H]([C@@H](C)O)NC(=O)[C@H](CCCNC(=N)N)NC(=O)[C@H](CO)NC3=O)NC(=O)[C@H](CCCCN)NC(=O)[C@H](CC(=O)O)NC(=O)[C@H](CC(N)=O)NC(=O)[C@H](CC(=O)O)NC(=O)[C@@H]2CCCN2C1=O` (H-DCLGFMRKCIPDNDKCCRPNLVCSRTHKWCKYEF-NH2; disulfide 2-17, 9-23, 16-30), the half-maximal inhibitory concentration (IC50) was greater than 5 µM.

Regarding `CC[C@H](C)[C@@H]1NC(=O)[C@@H]2CSSC[C@@H]3NC(=O)[C@H](C(C)C)NC(=O)[C@H](CC(C)C)NC(=O)[C@H](CC(N)=O)NC(=O)[C@@H]4CCCN4C(=O)[C@H](CCCNC(=N)N)NC(=O)[C@H](CSSC[C@H](NC(=O)[C@@H](N)CCC(=O)O)C(=O)N[C@@H](CC(C)C)C(=O)NCC(=O)N[C@@H](Cc4ccccc4)C(=O)N[C@@H](CCSC)C(=O)N[C@@H](CCCNC(=N)N)C(=O)N[C@@H](CCCCN)C(=O)N2)NC(=O)[C@H](CSSC[C@@H](C(=O)N[C@@H](CCCCN)C(=O)N[C@@H](Cc2ccc(O)cc2)C(=O)N[C@H](C(=O)N[C@@H](Cc2ccccc2)C(N)=O)C(C)C)NC(=O)[C@H](Cc2c[nH]c4ccccc24)NC(=O)[C@H](CCCCN)NC(=O)[C@H](Cc2cnc[nH]2)NC(=O)[C@H]([C@@H](C)O)NC(=O)[C@H](CCCNC(=N)N)NC(=O)[C@H](CO)NC3=O)NC(=O)[C@H](CCCCN)NC(=O)[C@H](CC(=O)O)NC(=O)[C@H](CC(N)=O)NC(=O)[C@H](CC(=O)O)NC(=O)[C@@H]2CCCN2C1=O` (H-ECLGFMRKCIPDNDKCCRPNLVCSRTHKWCKYVF-NH2; disulfide 2-17, 9-23, 16-30), the IC50 is greater than 5 µM.

On to `CC[C@H](C)[C@@H]1NC(=O)[C@@H]2CSSC[C@@H]3NC(=O)[C@H](C(C)C)NC(=O)[C@H](CC(C)C)NC(=O)[C@H](CC(N)=O)NC(=O)[C@@H]4CCCN4C(=O)[C@H](CCCNC(=N)N)NC(=O)[C@H](CSSC[C@H](NC(=O)[C@@H](N)CC(=O)O)C(=O)N[C@@H](CC(C)C)C(=O)NCC(=O)N[C@@H](Cc4cccc5ccccc45)C(=O)N[C@@H](CCSC)C(=O)N[C@@H](CCCNC(=N)N)C(=O)N[C@@H](CCCCN)C(=O)N2)NC(=O)[C@H](CSSC[C@@H](C(=O)N[C@@H](CCCCN)C(=O)N[C@@H](Cc2ccc(O)cc2)C(=O)N[C@H](C(=O)N[C@@H](Cc2ccccc2)C(N)=O)C(C)C)NC(=O)[C@H](Cc2c[nH]c4ccccc24)NC(=O)[C@H](CCCCN)NC(=O)[C@H](Cc2c[nH]cn2)NC(=O)[C@H]([C@@H](C)O)NC(=O)[C@H](CCCNC(=N)N)NC(=O)[C@H](CO)NC3=O)NC(=O)[C@H](CCCCN)NC(=O)[C@H](CC(=O)O)NC(=O)[C@H](CC(N)=O)NC(=O)[C@H](CC(=O)O)NC(=O)[C@@H]2CCCN2C1=O`, for which the half-inhibitory concentration (IC50) was greater than 5 µM.

As for `CC[C@H](C)[C@@H]1NC(=O)[C@@H]2CSSC[C@@H]3NC(=O)[C@H](C(C)C)NC(=O)[C@H](CC(C)C)NC(=O)[C@H](CC(N)=O)NC(=O)[C@@H]4CCCN4C(=O)[C@H](CCCNC(=N)N)NC(=O)[C@H](CSSC[C@H](NC(=O)[C@@H](N)CC(=O)O)C(=O)N[C@@H](CC(C)C)C(=O)NCC(=O)N[C@@H](Cc4ccccc4)C(=O)N[C@@H](CCSC)C(=O)N[C@@H](CCCNC(=N)N)C(=O)N[C@@H](CCCCN)C(=O)N2)NC(=O)[C@H](CSSC[C@@H](C(=O)N[C@@H](CCCCN)C(=O)N[C@@H](Cc2ccc(O)cc2)C(=O)N[C@H](C(=O)N[C@@H](Cc2ccccc2)C(N)=O)C(C)C)NC(=O)[C@H](Cc2c[nH]c4ccccc24)NC(=O)[C@H](CCCCN)NC(=O)[C@H](Cc2cnc[nH]2)NC(=O)[C@H]([C@@H](C)O)NC(=O)[C@H](CCCCN)NC(=O)[C@H](CO)NC3=O)NC(=O)[C@H](CCCCN)NC(=O)[C@H](CC(=O)O)NC(=O)[C@H](CC(N)=O)NC(=O)[C@H](CC(=O)O)NC(=O)[C@@H]2CCCN2C1=O` (H-DCLGFMRKCIPDNDKCCRPNLVCSKTHKWCKYVF-NH2; disulfide 2-17, 9-23, 16-30), the half-maximal inhibitory concentration (IC50) was greater than 5 µM.
